Measurements taken from the EternaBench riboswitch data.

System: MS2 coat protein
Test: apparent Kd, MS2 coat protein; higher = weaker binding; RNA-MaP array; FMN 200 µM where present
Procedure, shortened: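 The titrant was SNAP-549-labelled MS2 coat protein, run from 0.7 or 1.5 nM in doubling steps to 3 µM. It was applied to designs transcribed by stalled E. coli RNA polymerase on Illumina sequencing-chip clusters, without ligand first and then with constant ligand, in 100 mM Tris-HCl pH 7.5, 80 mM KCl, 4 mM MgCl2, BSA, DTT, yeast tRNA and Tween-20. The apparent Kd is the median of filtered per-cluster binding-curve fits, with green signal normalised to red-channel RNA signal and control-cluster median Fmax.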

[1] = designed as: ON switch for flavin mononucleotide, no ligand
[2] = ligand present: flavin mononucleotide, designed as: ON switch for flavin mononucleotide
[3] = designed as: OFF switch for flavin mononucleotide, no ligand
[4] = ligand present: flavin mononucleotide, designed as: OFF switch for flavin mononucleotide

Sequence | apparent Kd [1] [nM] | apparent Kd [2] [nM] | apparent Kd [3] [nM] | apparent Kd [4] [nM]
GUAGCUACAAUUAUACAUGAGGAUCACCCAUGUUACAUGGGUAAGGAUAUUGAGGUUAUUAUUGUCAAGAAGGUACUAUGCUAC | 505 | 71.6 |  | 
GUAGCUAUCGGAGGAUAUUCAUACCGGAAACGGACAUGAGGAUCACCCAUGUGGAGAAAGCCUUAGGAGAAGGCCGAUAGCUAC | 33 | 8.9 |  | 
GUAGCUAUCGGAGGAUAUUCAUAUCGGAAACGGACAUGAGGAUCACCCAUGUGGCUAAAGCCUUGGGAGAAGGCCGAUAGCUAC | 120 | 7.75 |  | 
GUAGCUUUCCGAGGAUAUUCAUACCGGAAACGGACAUGAGGAUCACCCAUGUGGCGAAAGCCUUGGGAGAAGGCGGAAAGCUAC | 446 | 23.4 |  | 
GUAGGCGACCAGAAGGGUGACAUGAGGAUCACCCAUGUAGGUGUGUUCCCGCUUAGGAGCCACCCACAGGAUAUGGUUGGUUAG | 27.6 | 23.9 |  | 
GUAUCGUAUGUGAGGAUAUAUUAAACCUUGGAUUUGUAGAAGGCACAUGAGGAUCACCCAUGUCCUAGUGGUCC |  |  | 29.4 | 33.3
GUAUGAGCGAUAGGAUAUACUGGGAUUGAAUGGGUAGAAGGAUUUCUUGUGGGAAAGACAUGAGGAUCACCCAUGUCGCGGACC | 255 | 165 |  | 
GUAUUUUGAGGAUAUACUAUUAACCACAUGAGGAUCACCCAUGUUCUAUCAUGAAUUUAUGUAGAAGGCAGAAUGC |  |  | 71.8 | 128
GUCAACUCGUGAGGAUAUACAACACUGCUUCGGCAGUGUAUUAAGAUCACAUGAGGAUCACCCAUGUAGAAGGCACGAGCUGAU |  |  | 14.4 | 214
GUCAAGUGAGGAUAUGAUUGUACGGCAGACUAGCGUCUGCAUCAGAAGGCACAUGAGGAUCACCCAUGUUUGUC |  |  | 19.1 | 16.9
GUCACACACUGCUCCGUGUCUGACAUGAGGAUCACCCAUGUGAGAAGGUAGCGUCGAAGCAACGUUAAGGAUAUCACGUGCAGU |  |  | 6.68 | 8.39
GUCAGCUCGUCAGGAUAUACGUCACUGCUUCGGCAGUGUGGUAAGAUCACAUGAGGAUCACCCAUGUAGAAGGGACGAGCUGAU |  |  | 12.3 | 291
GUCAGCUCGUGAGGAUAUACAACACUGCUUCGGCAGUAUAUUAAGAUCACAUGAGGAUCACCCAUGUAGAAGGCACGAGCUGAU |  |  | 15 | 284
GUCAGCUCGUGAGGAUAUACAACACUGCUUCGGCAGUGAAUUAAGAUCACAUGAGGAUCACCCAUGUAGAAGGCACGAGCUGAU |  |  | 17 | 325
GUCAGCUCGUGAGGAUAUACAACACUGCUUCGGCAGUGUAUUAACAUCACAUGAGGAUCACCCAUGUAGAAGGCACGAGCUGAU |  |  | 4.99 | 7.45
GUCAGCUCGUGAGGAUAUACAACACUGCUUCGGCAGUGUAUUAAGAUCACAUGAGGAUCACCCAUGUAGAAGGUACGAGCUGAU |  |  | 8.56 | 82.9
GUCAGCUCGUGAGGAUAUACAACACUGCUUCGGCAGUGUAUUUAGAUCACAUGAGGAUCACCCAUGUAGAAGGCACGAGCUGAU |  |  | 15.6 | 363
GUCAGCUCGUGAGGAUAUACAACACUGCUUCGGCAUUGUAUUAAGAUCACAUGAGGAUCACCCAUGUAGAAGGCACGAGCUGAU |  |  | 9.1 | 109
GUCAGCUCGUGAGGAUAUACAUCACUGCGAAAGCAGUGUAUUAAGAUCACAUGAGGAUCACCCAUGUAGAAGGCACGAGCUGAU |  |  | 43.7 | 626
GUCAGCUCGUGAGGAUAUACAUCACUGCUUCGGCAGUGUAUUAAGAUUACAUGAGGAUCACCCAUGUAGAAGGCACGAGCUGAU |  |  | 17.4 | 23.9
GUCAGCUCGUGAGGAUAUACAUGUGCUGGAUACAGCACUAAUUAAAUCACAUGAGGAUCACCCAUGUAGAAGGCACGAGCUGAU |  |  | 16.7 | 24.8
GUCAGCUCGUGAGGAUAUACUUCACUGCUUCGGCAGUGUAUUAAGAUCACAUGAGGAUCACCCAUGUAGAAGGCACGAGCUGAU |  |  | 22.8 | 182
GUCAGCUUGUGAGGAUAUACAACACUGCUUCGGCAGUGUAUUAAGAUCACAUGAGGAUCACCCAUGUAGAAGGCACGAGCUGAU |  |  | 14 | 257
GUCAUCUCAUGAGGAUAUGCUCGGGUUUCCCGAGCAGAAGGCAUGUCAUAAGACAUGAGGAUCACCCAUGUAUUUAAGAUUGUA | 49.6 | 8.92 |  | 
GUCAUGGUAACAGGAUAUCGUUGAUAAAAGUUAUACAUGAGGAUCACCCAUGUCCGCACUAAGGGCGAGAAGGGUUAUUAUCAC | 501 | 382 |  | 
GUCCUACAUGAGGAUCACCCAUGUAAGGAUAUGCUAGCGGUCGGAAGACUGACUGCUAGCAGAAGGUACAUGAU |  |  | 15 | 24.5
GUCGGAAACGACAAGUAGCAAUCGGAGGAUAUUCAUUAAAACAUGAGGAUCACCCAUGUAAAAUGGGAGAAGGCCGAUUGCUAC | 13.6 | 6.03 |  | 
GUCGUGUGAGGAUAUGAUUUUUAGGCGGGAUUGCGACUGCUUCAGAAGGCACAUGAGGAUCACCCAUGUAUGAA |  |  | 11.3 | 38.8

Sequence | apparent Kd [1] [nM] | apparent Kd [2] [nM] | apparent Kd [3] [nM] | apparent Kd [4] [nM]
GUCGUGUGAGGAUAUGAUUUUUCGGCGGGCUUGCGUCUGCUUCAGAAGGCACAUGAGGAUCACCCAUGUUUGUC |  |  | 12 | 29.5
GUCUCGAUGUAAGGAUAUGCAGUGGAUAACACUGCAGAAGGUACAUGAGGAUCACCCAUGUAACUCUAAUAAUAAUAACGAGAC |  |  | 13.1 | 17.3
GUCUUCAUGACAUGAGGAUCACCCAUGUGUUAUAUUUUUACUAAGGAUAUAUUUUUAAUGUUGAGAUAGAAGGUAGUUUCGGUC |  |  | 101 | 121
GUGAAACAUGAGGAUCACCCAUGUGAGGAUAUGUUUUAGUAAUGAUGAAAGUAAAUCUACAGAAGGCACAAUGG |  |  | 75.8 | 117
GUGACGAAUGUAGGAUAUGCUGAGGAUAACUCAGCAGAAGGACAUGAGGAUCACCCAUGUACUAUGAGUGAAUAAUAACGUCAC |  |  | 82.2 | 756
GUGAGUAGUCAGGAUAUGCUGUACAAAAGUACAGCAGAAGGGAUUACAUGAGGAUCACCCAUGUUUUCUUCAUG |  |  | 83.5 | 564
GUGCCUUGGGAGAAGGAUAAUAAUAAAUAAAUAAUAGGAUAUUCAUACCGGAAACGGACAUGAGGAUCACCCAUGUGGCACAAA | 413 | 125 |  | 
GUGCCUUGGGAGAAGGUUAUUGGCAAAGCUAUUAAAGGAUAUUCAUACCGGAAACGGACAUGAGGAUCACCCAUGUGGCACAAA | 752 | 208 |  | 
GUGCGGUCAGGAUAUGCAUGGCGGGACUUGCGUCGUGGCGUGGAGAAGGGACAUGAGGAUCACCCAUGUGGAGG |  |  | 107 | 84.9
GUGCGUGGCUAGGAUAUUGUGGGUUUUUGUCAGCGAGAAGGAGCCACAUGAGGAUCACCCAUGUGGUGUUGCUC |  |  | 187 | 57.1
GUGCUUAUCGAAGGAUAUGGUUACAUGAGGAUCACCCAUGUUAUGCUUGGUUACUUGUUUAGUUUCCAGAAGGUCGAUUAGUUG |  |  | 75.5 | 170
GUGGCCCAGGCACAGGAUAUGUUUCUCGUAACAUGAGGAUCACCCAUGUGCCUAUGAGAUUGUUUGCAGAAGGGUGCACGCCACG | 449 | 24 |  | 
GUGGUCAGACAUGAGGAUCACCCAUGUGGAAUAAAUAACAGACAGGAUAUCAAAUAUAGGAUAUAUGAGAAGGGUCGAUUGGUG | 99.5 | 84.3 |  | 
GUGGUCAGACAUGAGGAUCACCCAUGUGGAAUAAAUAACGGACAGGAUAUGCAAUAUAGGAUAUAGUAGAAGGGUUGAUUGGUG | 56.5 | 60.6 |  | 
GUGGUCAGACAUGAGGAUCACCCAUGUGGAAUAAAUAAGGAGAAGGAUAUUCAAUAUAGGAUAUAGAAGAAGGUCUGGUUGGUG | 73.7 | 82.7 |  | 
GUGGUCAGACAUGAGGAUCACCCAUGUGGAAUAAAUAAGGCAUAGGAUAUGAAAUAUAGGAUAUAUCAGAAGGAUGGGUUGGUG | 164 | 191 |  | 
GUGGUGCAUAUACGUGGAUGUACAUGAGGAUCACCCAUGUGAGAGGAUAUGCGGAUACUAGCUCAGCAGAAGGCUUACAAAUGA |  |  | 15.2 | 45.8
GUGGUGUAGAUACAGGAUAUGUUGCUCGUAACAUGAGGAUCACCCAUGUAUCUAUGAGAUAAAAUGCAGAAGGGUGCACACCACU | 357 | 19.1 |  | 
GUGGUUGUCGUAGGAUAUGUAGGAUAUUCCUACAUGAGGAUCACCCAUGUUCGCAUGGAAGAAGGACAGAAGGACGAUGACCAC | 1250 | 10.2 |  | 
GUGGUUGUCGUAGGAUAUGUAGGAUAUUCCUACAUGAGGAUCACCCAUGUUCGCAUGGAAGAAUGACAGAAGGACGAUGACCAU | 330 | 82.6 |  | 
GUGUACAGAGGAUAUACAAUAGGAGUUACGAAAGUAACUUCACAUGAGGAUCACCCAUGUAGAAGGCUGUACAC |  |  | 18.1 | 37.8
GUGUACAGAGGAUAUACACGAGUAGUUACGAAAGUAACUAUACAUGAGGAUCACCCAUGUAGAAGGCUGUACAC |  |  | 19.1 | 30.5
GUGUACAGAGGAUAUACAGGAGCUAGGAAACUAGCAACCUCACAUGAGGAUCACCCAUGUAGAAGGCUGUACAC |  |  | 251 | 66.7
GUGUACAGAGGAUAUACUUGAAUCUAGCGAAGCUAGGUUUGACAUGAGGAUCACCCAUGUAGAAGGCUGUACAC |  |  | 15.3 | 20.5
GUGUGAUUAAGAGGAUAUAUACAACAUGAGGAUCACCCAUGUACCCGUGUAGUAGAAGGUUUGUUUUUAUAUAAUAUUAUAUUU | 26.5 | 21.9 |  | 
GUGUGCUGAGGAUAUACACAGGAAUAGAAGAUAAGAUAAUCACAUGAGGAUCACCCAUGUAGAAGGCAGAGUGU |  |  | 15.2 | 17.3
GUUAACACAUGAGGAUAUGCUCGCAUUUCAAGAGCAGAAGGUAUGUCUAUAGACAUGAGGAUCACCCAUGUAUUUAUCAUUGAA | 274 | 52.6 |  | 
